Reference: PubChem BioAssay
Unmarked numbers belong to inactive results. Records with an inconclusive call do not appear. Calls of active or inactive are those of the source.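 Rule for the calls, unless noted: active = inhibition over a set limit, the all-compound mean plus 3 SD, in both replicate runs; inconclusive = over that limit in just one replicate run; inactive = at or under that limit in both runs.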

Columns and labels:
[1] = OD615 S. cerevisiae growth inhibition, permissive medium, pilot counter-assay, permissive growth control for S. cerevisiae lifespan shortening project (AID 705;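 active = growth inhibition above 25% in both replicates, a cutoff set 3 SD above the mean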); details: OD615, 24 h, at 10 µM, active compounds read high
Outline: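 System: engineered DeaD yeast; Medium: permissive raffinose/galactose medium; Compound dosing: 10 µM single dose, 0.25% DMSO; Incubation: 4 h cell pre-growth, 24 h exposure at 30 °C; Technique: OD at 615 nm; Evaluation: growth inhibition from lowered OD615 after 24 h.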

[2] = Restrictive medium S. cerevisiae growth inhibition, OD615, pilot screen of yeast lifespan reduction project, restrictive growth control (AID 706;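 active = growth inhibition above a set limit, 3 SD over mean compound inhibition, in both replicates, cut at about 43% in these data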;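 note: modified DeaD lifespan yeast strain shifted to restrictive glucose medium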); details: OD615, 48 h, at 10 µM, active compounds read high
Outline: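 Material: modified S. cerevisiae; buffer or medium: CSMM-D glucose medium; doses: one concentration, 10 µM final, 0.25% DMSO; incubation: 48 h compound exposure at 30 °C; detection: optical density at 615 nm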

[3] = viability gain of MRP-1-high H69AR cells under doxorubicin, pilot screen, MRP-1 activator project, CellTiter-Glo, duplicate (AID 807;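 active = viability increase at or above a cutoff of the median across tested compounds plus 3 SD, cut at about 8.5% in these data, passing the limit was not always enough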;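 note: compound pretreatment 18-22 h then 72 h combined with doxorubicin; 0% = doxorubicin alone and 100% = vehicle without doxorubicin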); details: H69AR viability with doxorubicin, CellTiter-Glo luminescence; at 10 µM; active compounds read high
[4] = growth suppression of beta-catenin knockout HCT116, pilot screen, human colon tumor cells (AID 823;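 active = cell viability at or below a set limit in both duplicate runs, the limit being the all-compound median minus 4 SD, cut at about 23% in these data, passing the limit was not always enough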;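 note: 0% = wells killed by 20 µM Hyamine and 100% = untreated DMSO cell wells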); details: CellTiter-Glo, 60 h, at 10 µM, active compounds read low
[5] = growth suppression of PTEN-deleted HCT116, pilot screen, cell-based, HCT116 clonal line, CellTiter-Glo (AID 824;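 active = viability at or below 27.92% in each of two runs, the all-compound median minus 4 SD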;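 note: 0% = 20 µM Hyamine control and 100% = vehicle cell control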); details: 60 h, at 10 µM, active compounds read low
[6] = inhibitors of the yeast RAM network, pilot screen, dse1pr::URA3 reporter, 5-FOA selection (AID 869);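 note: 0% = DMSO wells with no growth and 100% = 10 µM 1-NA-PP1 with full growth; RAM network block rescues cells from 5-FOA so hits raise OD615 growth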; details: S. cerevisiae dse1pr::URA3 5-FOA growth, OD615, 2 d; at 10 µM; active compounds read high; strain carries analog-sensitive mutant Cbk1 kinase
[7] = RAM signaling pathway blockade in yeast – S. cerevisiae, Pdr1DBD-CYC8 efflux-inhibited sensitized strain, primary screen (AID 1298;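 active = RAM network inhibition above 8.4% in each of two replicates, 3 SD over the compound average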;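 note: 0% = DMSO untreated cells without growth and 100% = 10 µM 1-NA-PP1 full growth; higher means more yeast growth rescued from 5-FOA killing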); details: S. cerevisiae cbk1-as DSE1-URA3 strain, 5-FOA growth OD615, 2 d; at 50 µM; active compounds read high

SMILES | growth inhibition [1] | growth inhibition [2] | viability increase [3] | viability [4] | viability [5] | inhibition [6] | RAM network inhibition [7]
O=C(NCCCN1CCOCC1)C1CCC(=O)N1CCc1ccccc1 (configuration not stated) | -0.765% | -7.29% | -0.18% | 103% | 96.7% | 3.66% | 0.63%
COc1cccc(N2C(=O)Nc3ccccc3C2(O)C(=O)NCc2ccc3c(c2)OCO3)c1 (configuration not stated) | -11.5% | -8.59% | -0.4% | 95.9% | 99.7% | 0.51% | 9.22%
CC1(C)CC(N2CCN(c3ccccc3)CC2)=CC(=[N+]2CCCC2)C1 | -2.24% | -20.8% | -3.22% | 18.1% (active) | 18.4% (active) | 1.37% | 0.52%
c1ccc(C2NCCn3cccc32)cc1 (configuration not stated) | -8.84% | -13.7% | -2.82% | 99% | 98% | 0.21% | 2.74%
COC(=O)C1=CN(C)C=C(C(=O)OC)C1c1ccc(Cl)cc1Cl | -12.4% | -10.4% | -2.14% | 85.1% | 78.2% | 3.2% | 8.48%
Cc1ccc(C2CC(c3ccccc3)n3ncnc3N2)cc1 (configuration not stated) | 1.32% | 6.08% | 1.68% | 99.9% | 98.8% | 0.06% | 1.8%
Cc1cnc(C(=O)OCC(=O)Nc2ccc(Cl)cc2)cn1 | -19% | -21% | -2.99% | 101% | 92.8% | 3.85% | 3.15%
C=C(C)Cn1c(C2CC(=O)N(c3ccccc3F)C2)nc2ccccc21 (configuration not stated) | -9.62% | -5.32% | -2.5% | 100% | 105% | 0.42% | 1.56%
O=C(Nc1ccc(Oc2ccc(NC(=O)C3CCCO3)cc2)cc1)C1CCCO1 (configuration not stated) | -2.75% | -11% | -5.07% | 85.7% | 96.7% | 3.62% | -0.11%
O=C(COC(=O)c1cccs1)Nc1ccccc1 | -5.3% | 0.975% | -0.14% | 96.7% | 97.1% | 1.56% | 0.11%
CC1CCCC(NC(=O)c2ccc3c(c2)N(Cc2ccccc2)C(=O)CS3=O)C1C (configuration not stated) | 0.145% | 4.42% | -3.1% | 70.8% | 62.5% | 0.69% | 5.92%
COc1cc2c(c(O)c1OC)C(=O)C(OC)CCC2 (configuration not stated) | 0.06% | -2.16% | -0.47% | 97% | 93.7% | 0.275% | -0.62%
C(=N\c1nc2ccccc2n1Cc1ccccc1)/c1cccs1 | -3.85% | -3.94% | -3.85% | 88.7% | 88.6% | 1.94% | 4.3%
N#CC1=C(N)C(C#N)(C#N)C2(C(=O)Nc3ccccc32)C2CCCC=C12 (configuration not stated) | 5.05% | -12.2% | -4.96% | 91.5% | 82.6% | 0.71% | 0.83%
Cn1c(C(=O)NCCN2CCCCCC2)cc2c(=O)n(C)c3ccccc3c21 | -1.66% | 0.56% | -5.04% | 65.7% | 74.9% | 1.29% | 5.21%
Cc1ccc2[nH]c(=O)c3cc(C(=O)N(C)Cc4ccco4)sc3c2c1 | -11.6% | -4.44% | -5.5% | 71.4% | 67.5% | -0.255% | -1.79%
CCOC1CCCCC1NS(=O)(=O)c1ccc(Cl)cc1 (configuration not stated) | -3.5% | 1.71% | -3.23% | 99.3% | 91.7% | 1.5% | 2.71%
Cn1c(C(=O)N2CCC(C(N)=O)CC2)cc2c(=O)n(C)c3ccccc3c21 | -2.25% | 1.93% | -0.97% | 110% | 99.3% | 0.085% | 2.21%

SMILES | growth inhibition [1] | growth inhibition [2] | viability increase [3] | viability [4] | viability [5] | inhibition [6] | RAM network inhibition [7]
CCOC(=O)Cn1c(C(C)=O)nc2ccccc21 | -18.1% | -25.1% | 0.94% | 102% | 94.8% | 0.28% | 0.32%
CCOC(=O)Cn1c(CN2CC(C)OC(C)C2)nc2c1c(=O)n(C)c(=O)n2C (configuration not stated) | 3.12% | 8.5% | 0.25% | 95.2% | 95% | -0.31% | -1.12%
Cc1onc(-c2ccccc2Cl)c1C(=O)OCn1nnc2ccccc2c1=O | -5.29% | -2.08% | -1.94% | 84.4% | 87.3% | 2.41% | 7.77%
Cn1c(SCc2nc(-c3ccc(Cl)cc3)no2)nnc1-c1ccco1 | -8.54% | -0.675% | -2.85% | 90.6% | 85.6% | 2.02% | 6.31%
Cc1ccc(C(c2sc3ncnn3c2O)N2CCCCC2)cc1 (configuration not stated) | -12.7% | -15.6% | 1.87% | 92.9% | 101% | 0.04% | -0.37%
Cc1nn(-c2ccccc2)c2c1C(c1ccccc1)C(C#N)=C(N)O2 (configuration not stated) | -13.1% | -12.2% | -2.62% | 91.3% | 87.8% | 2.24% | 10.5%
Cc1cc(C(=O)NCc2ccco2)cs1 | -6.77% | -6.79% | -2.37% | 106% | 99.9% | 2.28% | -0.32%
O=C(Nc1ccccc1C(=O)NCc1ccco1)NC1CCCCC1 | -5.4% | 6.01% | -3.58% | 93.1% | 92.8% | 0.79% | 0.59%
O=C(Nc1nc(-c2ccccn2)cs1)c1ccc(Cl)s1 | 94.1% (active) | 96.8% (active) | -8.93% | 10.6% (active) | 22.1% (active) | -1.18% | -2.58%
O=C(CCNS(=O)(=O)c1cccc2nonc12)NCc1cccs1 | -0.555% | -14.2% | -1.88% | 96.3% | 89.1% | 2.46% | 1.92%
Cc1cc(C)nc(SCC(=O)c2ccc(O)cc2O)n1 | -0.2% | 9.03% | -3.73% | 99.7% | 99.4% | 1.04% | -1.2%
COc1ccc2[nH]c(C)c(CCN3C(=O)C4C5C=CC(C5)C4C3=O)c2c1 (configuration not stated) | -3.19% | 5.9% | -2.43% | 106% | 94.9% | 0.285% | 4.02%
Cc1cc2oc3c(c(=O)c2cc1C)C(c1ccc(C(C)C)cc1)N(CCCN1CCOCC1)C3=O (configuration not stated) | -7.04% | -2.79% | -3.45% | 95.8% | 86.5% | 1.31% | 4.42%
CCc1ccccc1NC1c2ccccc2C(=O)N1Cc1ccco1 (configuration not stated) | -4.26% | 12.8% | -4.71% | 97.1% | 84.8% | 2.31% | 3.95%
COc1ccc(NC2=CC(=O)CC(C)(C)C2)cc1OC | -5.52% | -8.65% | -3.58% | 96.8% | 89.2% | 0.975% | 0.37%
CCOc1ccc(C(F)(F)F)cc1NC(C)=O | -6.15% | -9.57% | -3.24% | 90.4% | 90.3% | 0.62% | 3.29%
COc1ccc(Nc2nnc(Cc3ccc(Cl)cc3)c(=O)[nH]2)c(OC)c1 | -11.1% | -13% | 1.86% | 100% | 95.7% | 1.89% | 2.35%
O=C(CCCOc1ccccc1)Nc1ccc2c(c1)OCCO2 | 1.88% | 7.45% | -4.17% | 102% | 102% | 1.16% | 3.58%
